# PAD4 inh = PAD4 (human) enzyme inhibition; inhibition, % at 6.36 µM; actives 0.41% (n = 330,000); recombinant PAD4, RCA probe fluorescence polarization;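 active = percent inhibition above a cutoff equal to the mean of all tested compounds plus 3 SD, cut at about 15% in these data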;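 also: 0% = PAD4 with RCA probe and DMSO and 100% = probe without PAD4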
# TDP2 inh = blocks human TDP2 phosphodiesterase activity; O95551; AID 720702; recombinant TDP2, T5PNP hydrolysis, p-nitrophenol absorbance 415 nm; actives 0.34% (n = 370,000); inhibition, % at 12.8 µM;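 active = inhibition above the mean of all tested compounds plus 3 SD, set per campaign, cut at about 25% in these data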;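 also: 0% = DMSO with enzyme and 100% = buffer with substrate but no TDP2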
#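 Assay system: recombinant human TDP2 / Reagent: T5PNP substrate at 5 mM, a TopII-DNA adduct mimic / Measured by: epi absorbance from released p-nitrophenol / Evaluation: % inhibition relative to enzyme-containing and enzyme-free wells / Control set: enzyme-free and DMSO wells / Replicates: each compound tested once, singlicate / Schedule: enzyme reaction with compound for 2 h at 37 °C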
# mABHD4 FP = inhibits mouse alpha/beta hydrolase domain 4; Q8VD66; purified mABHD4, FP-Rh probe fluorescence polarization; inhibition, % at 8.92 µM; actives 0.54% (n = 370,000); AID 720543;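 active = inhibition exceeding the mean over every tested compound plus 3 SD, cut at about 30% in these data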;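 also: 0% = plate median of compound wells and 100% = S159A mutant with DMSO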
# Target sequence (Q8VD66 whole entry, looked up, the tested form may be a part): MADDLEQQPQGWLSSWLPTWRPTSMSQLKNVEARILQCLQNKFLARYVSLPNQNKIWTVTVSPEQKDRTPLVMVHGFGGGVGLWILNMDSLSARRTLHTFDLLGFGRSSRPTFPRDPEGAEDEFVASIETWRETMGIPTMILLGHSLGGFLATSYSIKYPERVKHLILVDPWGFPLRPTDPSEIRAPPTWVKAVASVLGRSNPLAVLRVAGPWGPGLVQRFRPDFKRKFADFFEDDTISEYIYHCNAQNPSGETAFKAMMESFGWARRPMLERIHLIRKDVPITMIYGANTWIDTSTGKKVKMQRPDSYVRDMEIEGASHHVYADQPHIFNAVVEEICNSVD
#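 Doses – 8.92 µM, single dose · Material – wild-type mouse ABHD4 protein · Replication – single well per compound (singlicate) · Measure – percent inhibition of probe binding, normalized to plate controls · Schedule – 45 min compound pre-incubation plus 60 min probe step, 25 °C · Detection – fluorescence polarization with parallel and perpendicular emission, 525/598 nm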
# HTRA1 inhibitor = HTRA1 (human) protease inhibition. Q92743. recombinant HTRA1, FP-rhodamine activity-based probe, fluorescence polarization. inhibition, % at 5.96 µM. actives 0.5% (n = 340,000). AID 504803; in the data active = inhibition above about 36%;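 also: 0% = enzyme with DMSO and 100% = wells lacking enzyme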
# SIAE primary = inhibitors of human sialic acid acetylesterase SIAE; Q9HAT2; SIAE FP-Rh probe binding, fluorescence polarization; inhibition, % at 9.66 µM; actives 0.69% (n = 370,000); AID 1053197;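 active = inhibition above a cutoff: mean of compounds within the control limits plus 3 SD of those, cut at about 17% in these data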;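 also: 0% = plate median of compound wells and 100% = probe without SIAE protein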
# TCR CD3 inh = blocks the human TCR-CD3 interaction; TAMRA-labeled TCR probe fluorescence, biochemical; inhibition, % at 9.4 µM; actives 0.37% (n = 360,000);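 also: recombinant mutant TCR 2C K166C tagged with TAMRA read by polarization; 0% = receptor in buffer alone and 100% = receptor with positive control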
# HTRA1 inh conf = HTRA1 (human) inhibition, confirmation; shares compounds with HTRA1 inhibitor; recombinant HTRA1, FP-rhodamine activity-based probe, fluorescence polarization; inhibition, % at 5.96 µM; actives 66% (n = 1,600);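 active = mean inhibition over three repeats above a set limit taken from the earlier primary screen, cut at about 37% in these data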;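 also: 0% = HTRA1 with DMSO and 100% = wells lacking HTRA1; inhibitors block probe binding so polarization drops and inhibition rises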
# BSA TAMRA ctr = counter-screen for TCR-CD3 interaction inhibitors: BSA probe | shares compounds with TCR CD3 inh | TAMRA-labeled BSA probe fluorescence counterscreen | inhibition, % at 9.4 µM | actives 10% (n = 1,200) | AID 652035; in the data active = inhibition above about 23%;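 also: 0% = buffer low control and 100% = reference high control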
# TCR-CD3 inh conf = confirmation of human TCR-CD3 interaction inhibitors | shares compounds with TCR CD3 inh | TAMRA-labeled TCR probe fluorescence binding assay | inhibition, % at 9.4 µM | actives 48% (n = 1,200) | AID 652036
# ABHD4 confirm = ABHD4 (mouse) inhibition, FP confirmation. inhibition, % at 8.92 µM. purified mABHD4, FP-Rh probe fluorescence polarization. actives 55% (n = 1,800). shares compounds with mABHD4 FP;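 active = mean inhibition across replicates above the hit cutoff set in the primary screen, cut at about 30% in these data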;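 also: 0% = wild-type ABHD4 with DMSO and 100% = catalytically dead S159A mutant with DMSO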
# SIAE inh conf = confirmation of human SIAE inhibitors. shares compounds with SIAE primary. SIAE FP-Rh activity-based probe, fluorescence polarization. inhibition, % at 9.66 µM. actives 13% (n = 2,300). AID 1117263;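 active = mean inhibition of the replicates above the hit cutoff set in the primary screen, cut at about 17% in these data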;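 also: 0% = SIAE with DMSO and probe and 100% = probe without SIAE; inhibitors lower polarization as more probe stays unbound to SIAE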
# The depositor's hits bear a star; . = no result shown. Only some compounds are listed: those with a hit (about 2% of all), similar ones and a draw of the others. Rule as the data show it, unless noted: active = inhibition above about 19%; inactive = the rest.
SMILES,PAD4 inh,TDP2 inh,mABHD4 FP,HTRA1 inhibitor,SIAE primary,TCR CD3 inh,HTRA1 inh conf,SIAE inh conf,others
COc1ccc2cc1Oc1ccc(cc1)C[C@H]1c3cc(c(OC)cc3CCN1C)Oc1c(OC)c(OC)cc3c1[C@H](C2)N(C)CC3,-5.0,12.8,-0.7,-0.1,3.8,-6.0,.,.,
CCCCc1cc(=O)oc2c(C)c(OCc3nn[nH]n3)ccc12,-7.2,13.1,5.6,-0.1,-5.2,0.0,.,.,
CCN(CC)C(=O)Cn1cc(C(=O)C(=O)NCc2ccccn2)c2ccccc21,-4.9,-9.6,8.4,4.7,1.2,-1.2,.,.,
COC(=O)[C@]12C[C@H](CC(=O)NCc3ccccc3)C(=O)N(Cc3cccc4ccccc34)C1=C[C@H](C1CCCC1)O[C@@H]2C,.,-16.8,12.4,.,-2.0,.,.,.,
O=C(COC(=O)c1ccc(Sc2ncn[nH]2)c([N+](=O)[O-])c1)Nc1ccc(Cl)c(Cl)c1,.,4.2,-39.0,.,-16.8,.,.,.,
NS(=O)(=O)c1ccc(N/N=C/c2ccc(O)c(O)c2O)c([N+](=O)[O-])c1,.,-8.4,60.1*,78.4*,36.8*,59.1*,67.2*,11.0,BSA TAMRA ctr=-10.2;TCR-CD3 inh conf=73.8*;ABHD4 confirm=62.5*
COC(=O)C1=C(CSc2nc3c(cc2C#N)CN(C)CC3)OC(N)=C(C#N)C1c1ccc(F)cc1 (centres undefined),1.2,5.0,14.2,18.7,6.7,19.7*,.,.,BSA TAMRA ctr=-3.3;TCR-CD3 inh conf=0.5
Nc1nc(Sc2ccc([N+](=O)[O-])c3nonc23)c2[nH]cnc2n1,.,1.2,46.5*,58.9*,17.4*,7.3,71.3*,0.3,ABHD4 confirm=48.6*
Oc1ccc(NCc2cccc(OCc3ccccc3)c2)cc1,6.1,8.5,49.8*,50.5*,43.9*,26.2*,11.7,11.9,BSA TAMRA ctr=-2.4;TCR-CD3 inh conf=2.4;ABHD4 confirm=22.7
COc1ccccc1CNc1ncc(-c2ccc(F)cc2)n1C,-2.5,4.5,5.2,-4.6,0.7,2.5,.,.,
O=C1C(N2CCOCC2)=Cc2cccc3cccc1c23,.,5.1,86.2*,59.0*,49.4*,86.8*,38.6*,27.4*,BSA TAMRA ctr=70.4*;TCR-CD3 inh conf=46.6*;ABHD4 confirm=82.9*
C=CCN1C(C(=O)OC)CN(Cc2cn(Cc3ccc(Cl)cc3)nn2)CCS1(=O)=O (centres undefined),.,-13.5,-6.6,.,5.7,.,.,.,
FC(F)(F)c1cc(C(F)(F)F)c2ccc(N3CCN(c4ccc(Cl)cc4)CC3)nc2n1,0.2,-5.2,1.0,-0.3,0.0,-2.2,.,.,
Cc1ccccc1/C=N/Nc1nc2ccccc2[nH]1,0.9,-0.8,15.9,1.6,1.3,-4.5,.,.,
C/C(CC(=O)N1CCN(C=O)CC1)=N\NC(=O)c1cc2ccccc2cc1O,-9.5,-5.7,40.1*,39.2*,20.0*,13.5,36.8*,2.8,ABHD4 confirm=34.5*
OCc1nc2ccccc2n1CCCc1ccccc1,.,6.3,2.6,1.8,7.0,-2.6,.,.,
CCC(C(=O)NC1CCCC1)N(C(=O)Cn1nnc(-c2ccc(C)o2)n1)c1ccc(F)cc1 (centres undefined),.,-0.8,5.6,1.6,1.0,4.7,.,.,
O=C(/C=C1\NC2(CCCC2)Cc2ccccc21)C(=O)N/N=C/c1ccc(O)c(O)c1,-4.3,-20.5,32.1*,79.2*,28.9*,28.0*,63.3*,-29.7,ABHD4 confirm=7.8
COc1ccc(-c2cc(CNc3nc4cc(-c5ccccc5C)sc4c(=O)n3C)on2)cc1,.,2.7,-20.1,.,-51.2,30.5*,.,.,BSA TAMRA ctr=8.4;TCR-CD3 inh conf=12.4
CN1CCC(OC(c2ccccc2)c2ccc(Cl)cc2)C1 (centres undefined),.,6.6,3.7,3.9,2.5,30.7*,.,.,BSA TAMRA ctr=-3.1;TCR-CD3 inh conf=2.5
N#CC1=C(N)Oc2ccc3ccc(O)cc3c2C1c1ccsc1 (centres undefined),.,0.9,132.3*,126.4*,126.3*,69.8*,58.0*,62.7*,BSA TAMRA ctr=72.4*;TCR-CD3 inh conf=53.0*;ABHD4 confirm=88.0*

# Compound activity as filed in PubChem.
